In publication PMC3498827 (The Biochemical journal, 2012):

Columns and labels:
[1] = molecular target: HsRPYK (Homo sapiens, UniProt P30613); assay: Inhibition of HsRPYK; type: biochemical
[2] = molecular target: LmPYK (Leishmania mexicana, UniProt Q27686); assay: PYK inhibitor assay; type: biochemical
In short: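 Pre-incubation mix held at 25 °C: LmPYK 1.6 U/mL, 0.4 mM PEP, 3.2 U/mL lactate dehydrogenase and 0.2 mM NADH in 50 mM TEA pH 7.2, 100 mM KCl, 3 mM MgCl2, 10% glycerol. Test compound (final 50 µM, from DMSO stock) added last; buffer-only control. Every 20 min […], an aliquot was started with 0.2 mM ADP (final). A340 decrease followed for 2 min. Initial rate expressed as % of control.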

[3] = molecular target: Lys335Arg mutant of LmPYK (Leishmania mexicana, UniProt Q27686, K336R); assay: PYK inhibitor assay with Lys335Arg mutant; type: biochemical; details: 50 µM DBS, 0.4 mM PEP, identical assay conditions to wild-type
[4] = Chemical stability; details: hydrolysis of the linkage to saccharin moiety
[5] = tested on: four human PYK isoenzymes; assay: Irreversible inhibition of human PYK isoenzymes; type: biochemical
[6] = molecular target: rabbit lactate dehydrogenase (Oryctolagus cuniculus, UniProt P13491); assay: Inhibition of coupling enzyme lactate dehydrogenase; type: biochemical; details: active-site Lys56
[7] = Solubility; type: physicochemical; details: relative to original screening hit NCGC00186526
[8] = molecular target: wild-type LmPYK (Leishmania mexicana, UniProt Q27686); assay: qHTS / LmPYK activity assay; type: biochemical

Sequence of HsRPYK (P30613 whole entry): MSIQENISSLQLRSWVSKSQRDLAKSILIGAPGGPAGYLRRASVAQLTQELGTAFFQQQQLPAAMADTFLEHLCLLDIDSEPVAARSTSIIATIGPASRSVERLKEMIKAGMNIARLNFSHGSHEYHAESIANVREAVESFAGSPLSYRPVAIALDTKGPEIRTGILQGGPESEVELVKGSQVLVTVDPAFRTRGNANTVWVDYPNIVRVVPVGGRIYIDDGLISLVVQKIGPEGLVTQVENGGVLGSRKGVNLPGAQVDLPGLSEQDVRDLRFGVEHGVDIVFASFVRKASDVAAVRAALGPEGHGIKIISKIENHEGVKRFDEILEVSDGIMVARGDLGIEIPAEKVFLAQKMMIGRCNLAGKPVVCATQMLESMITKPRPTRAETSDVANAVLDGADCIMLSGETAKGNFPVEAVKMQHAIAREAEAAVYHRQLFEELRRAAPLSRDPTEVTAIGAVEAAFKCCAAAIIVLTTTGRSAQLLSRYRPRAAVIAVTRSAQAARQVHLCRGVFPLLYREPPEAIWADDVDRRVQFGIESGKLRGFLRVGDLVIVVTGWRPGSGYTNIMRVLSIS

Row | SMILES | IC50 [1] [µM] | time to maximal inhibition ([2]; 50 µM DBS, 25 °C) | inhibition at 50 µM ([2]; read-out: Maximal inhibition) [%] | change in activity over time [3] | stability [4] | irreversible inhibition [5] | inhibition of rabbit lactate dehydrogenase [6] | solubility [7] | IC50 [8] [µM]
1 | O=C(O)c1ccc(SC2=NS(=O)(=O)c3ccccc32)cc1 [DBS, 4-[(1,1-dioxo-1,2-benzothiazol-3-yl)sulfanyl]benzoic acid] | 8 | ~ 250 min | ~80 | essentially no change in activity over time | improved stability and solubility profiles | irreversibly inhibited | inability of DBS to inhibit | improved stability and solubility profiles | –
2 | Cc1ccc(C)c(OC2=NS(=O)(=O)c3ccccc32)c1 [NCGC00186526] | – | – | – | – | – | – | – | – | 10
3 | Cc1ccc(C)c(SC2=NS(=O)(=O)c3ccccc32)c1 [NCGC00188411] | – | – | – | – | Stable | – | – | – | 5
